≈ marks a conversion by molar mass, not a printed value. Calls of active or inactive are those of the source. The calls are words filed in the database; no cut-off is given here.
Key:
[1] = system: A549; test: Cytotoxicity against human A549 cells assessed as cell viability at 10 uM after 24 hrs by MTT assay; type: functional; conditions: A549, 24 h, read-out: Activity
Outline: (§1)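 Cells were seeded at 3.10³–5.10³ per well in RPMI 1640 with 10% FBS, 4 mM L-glutamine and penicillin/streptomycin, then held 24 h at 37 °C under 5% CO₂. Ligands (DMSO, final 0.5% v/v) were added at 0.1–100 for 24 or 48 h. MTT was added for 4 h and dissolved in 50% DMF/5% SDS. A570 was read, and cytotoxicity was calculated as 100×(OD treated/OD untreated).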

[2] = system: Pseudomonas aeruginosa; test: Antibacterial activity against Pseudomonas aeruginosa ATCC 27853 after 24 hrs by broth micro dilution method; type: functional; conditions: ATCC 27853, 24 h
[3] = Cytotoxicity against human 23132/87 cells assessed as cell viability at 1 uM after 24 hrs by MTT assay; type: functional; conditions: 23132-87, 24 h, read-out: Activity; outline: as §1
[4] = system: Micrococcus luteus; test: Antibacterial activity against Micrococcus luteus La 2971 after 24 hrs by broth micro dilution method; type: functional; conditions: La 2971, 24 h
[5] = system: A549; test: Cytotoxicity against human A549 cells assessed as cell viability at 100 uM after 48 hrs by MTT assay; type: functional; conditions: A549, 48 h, read-out: Activity; outline: as §1
[6] = Cytotoxicity against human 23132/87 cells assessed as cell viability at 100 uM after 48 hrs by MTT assay; type: functional; conditions: 23132-87, 48 h, read-out: Activity; outline: as §1
[7] = Cytotoxicity against human 23132/87 cells assessed as cell viability at 0.1 uM after 48 hrs by MTT assay; type: functional; conditions: 23132-87, 48 h, read-out: Activity; outline: as §1
[8] = system: Candida albicans; test: Antifungal activity against Candida albicans ATCC 10231 after 24 hrs by broth micro dilution method; type: functional; conditions: ATCC 10231, 24 h
Outline: (§2)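 Broth microdilution was run in cation-adjusted Mueller Hinton Broth. Compounds were dissolved in DMSO at 2 mg mL^-1 and serially diluted two-fold. Yeast precultures were grown in Malt Extract Broth for 48 h. The final inoculum was about 10⁶ cfu mL^-1, and plates were incubated at 37 °C for 24 h. The MIC was read from this series.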

[9] = system: Listeria monocytogenes; test: Antibacterial activity against Listeria monocytogenes ATCC 15313 after 24 hrs by broth micro dilution method; type: functional; conditions: ATCC 15313, 24 h
[10] = system: Bacillus cereus; test: Antibacterial activity against Bacillus cereus ATCC 7064 after 24 hrs by broth micro dilution method; type: functional; conditions: ATCC 7064, 24 h
[11] = system: Escherichia coli; test: Antibacterial activity against Escherichia coli ATCC 11230 after 24 hrs by agar disk diffusion assay; type: functional
Outline: (§3)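 Disk diffusion with sterile 6 mm discs loaded with DMSO solutions of the test agents and placed on inoculated agar. Bacteria were pre-grown in Nutrient Broth at 30 °C for 24 h, and plates were incubated at 35 °C for 24 h. Each plate carried a reference antibiotic disc matched to the organism, and a DMSO-only solvent control was run.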

[12] = system: Staphylococcus aureus; test: Antibacterial activity against Staphylococcus aureus ATCC 6538 after 24 hrs by agar disk diffusion assay; type: functional; outline: as §3
[13] = system: 23132-87; test: Induction of apoptosis in human 23132/87 cells assessed as change in nuclear appearance at 100 uM after 24 hrs by hoechst nuclear staining; type: functional, cell-based
Outline: (§4)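 Cells grown in 6-well plates were treated for 24 h, washed three times in PBS and fixed in ice-cold methanol for 10 min. They were stained with Hoechst 33258 for 5 min, destained in double-distilled water for 5 min and examined by fluorescence microscopy. Untreated and DMSO-treated cells served as controls.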

[14] = system: A549; test: Cytotoxicity against human A549 cells assessed as cell viability at 100 uM after 24 hrs by MTT assay; type: functional; conditions: A549, 24 h, read-out: Activity; outline: as §1
[15] = system: 23132-87; test: Induction of apoptosis in human 23132/87 cells assessed as DNA fragmentation at 100 uM after 24 hrs by DNA fragmentation assay; type: functional, cell-based
Outline: (§5)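 10 × 10⁴ cells were seeded in 6-well plates and treated with ligand for 24 h. Cells were then collected and washed in PBS, and DNA was extracted with a kit. Extracts were run on 1.5% agarose alongside a 100 bp marker, an untreated control and DMSO-treated controls, and ladders were visualized under UV.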

[16] = system: Rhodotorula mucilaginosa; test: Antifungal activity against Rhodotorula rubra DSM 70403 after 24 hrs by broth micro dilution method; type: functional; conditions: DSM 70403, 24 h; outline: as §2
[17] = system: Hanseniaspora guilliermondii; test: Antifungal activity against Hanseniaspora guilliermondii DSM 3432 after 24 hrs by broth micro dilution method; type: functional; conditions: DSM 3432, 24 h; outline: as §2
[18] = system: Bacillus cereus; test: Antibacterial activity against Bacillus cereus ATCC 7064 after 24 hrs by agar disk diffusion assay; type: functional; outline: as §3
[19] = system: Hanseniaspora guilliermondii; test: Antifungal activity against Hanseniaspora guilliermondii DSM 3432 after 72 hrs by agar disk diffusion assay; type: functional
Outline: (§6)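 Sterile 6 mm paper discs were loaded with ligand solution freshly prepared in DMSO and placed on inoculated agar. The inoculum came from broth cultures: bacteria in Nutrient Broth at 30 °C for 24 h, yeasts in Malt Extract Broth for 48 h. Plates were incubated at 35 °C for 24 h (bacteria) or 25 °C for 72 h (yeasts). A DMSO solvent control and a reference antibiotic disc were included on each plate.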

[20] = system: Mycolicibacterium smegmatis; test: Antibacterial activity against Mycobacterium smegmatis CCM 2067 after 24 hrs by broth micro dilution method; type: functional; conditions: CCM 2067, 24 h
[21] = system: Rhodotorula mucilaginosa; test: Antifungal activity against Rhodotorula rubra DSM 70403 after 72 hrs by agar disk diffusion assay; type: functional; outline: as §6
[22] = system: Debaryomyces hansenii; test: Antifungal activity against Debaryomyces hansenii DSM 70238 after 24 hrs by broth micro dilution method; type: functional; conditions: DSM 70238, 24 h; outline: as §2
[23] = system: A549; test: Induction of apoptosis in human A549 cells assessed as change in nuclear appearance at 100 uM after 24 hrs by hoechst nuclear staining; type: functional, cell-based; outline: as §4
[24] = system: Klebsiella pneumoniae; test: Antibacterial activity against Klebsiella pneumoniae UC57 after 24 hrs by broth micro dilution method; type: functional; conditions: UC57, 24 h
[25] = system: Staphylococcus aureus; test: Antibacterial activity against Staphylococcus aureus ATCC 6538 after 24 hrs by broth micro dilution method; type: functional; conditions: ATCC 6538, 24 h
[26] = system: Micrococcus luteus; test: Antibacterial activity against Micrococcus luteus La 2971 after 24 hrs by agar disk diffusion assay; type: functional; outline: as §3
[27] = system: Debaryomyces hansenii; test: Antifungal activity against Debaryomyces hansenii DSM 70238 after 72 hrs by agar disk diffusion assay; type: functional; outline: as §6
[28] = system: Listeria monocytogenes; test: Antibacterial activity against Listeria monocytogenes ATCC 15313 after 24 hrs by agar disk diffusion assay; type: functional; outline: as §3
[29] = system: Klebsiella pneumoniae; test: Antibacterial activity against Klebsiella pneumoniae UC57 after 24 hrs by agar disk diffusion assay; type: functional; outline: as §3
[30] = system: A549; test: Induction of apoptosis in human A549 cells assessed as DNA fragmentation at 100 uM after 24 hrs by DNA fragmentation assay; type: functional, cell-based; outline: as §5
[31] = system: Kluyveromyces marxianus; test: Antifungal activity against Kluyveromyces fragilis NRRL 2415 after 72 hrs by agar disk diffusion assay; type: functional; outline: as §6
[32] = system: Calf thymus DNA; test: Binding affinity to calf thymus DNA assessed as change in electromagnetic spectrum at 500 uM by UV-vis spectroscopy; type: nucleic-acid assay; conditions: Bos taurus
Outline: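 CT-DNA was prepared in ddH₂O and judged protein-free by an A260/A280 ratio of 1.8:1. UV–visible absorption spectra of the DNA solution were recorded without ligand and with increasing ligand amounts.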

[33] = system: A549; test: Cytotoxicity against human A549 cells assessed as cell viability at 0.1 uM after 48 hrs by MTT assay; type: functional; conditions: A549, 48 h, read-out: Activity; outline: as §1

MIC [2]	MIC [4]	MIC [8]	MIC [9]	MIC [10]	MIC [16]	MIC [17]	MIC [20]	SMILES	viability at 10 µM [1]	viability at 1 µM [3]	viability at 100 µM [5]	viability at 100 µM [6]	viability at 0.1 µM [7]	inhibition zone (IZ) [11]	inhibition zone (IZ) [12]	Activity [13]	viability at 100 µM [14]	Activity [15]	inhibition zone (IZ) [18]	inhibition zone (IZ) [19]	further results
50 µg/mL (≈ 83 µM)	12.5 µg/mL (≈ 20.7 µM)	6.25 µg/mL (≈ 10.4 µM)	25 µg/mL (≈ 41.5 µM)	6.25 µg/mL (≈ 10.4 µM)	6.25 µg/mL (≈ 10.4 µM)	1.56 µg/mL (≈ 2.59 µM)	25 µg/mL (≈ 41.5 µM)	O=C1CSCC(=O)Nc2nc(nc(-c3ccccc3)n2)NC(=O)CSCC(=O)Nc2nc(nc(-c3ccccc3)n2)N1	> 86%	> 86%	> 86%	> 86%	> 86%	10 mm	12 mm	inactive	> 86%	inactive	14 mm	20 mm	inhibition zone (IZ) [21]: 17 mm; MIC [22]: 3.12 µg/mL (≈ 5.19 µM); Activity [23]: inactive; MIC [24]: 12.5 µg/mL (≈ 20.7 µM); MIC [25]: 12.5 µg/mL (≈ 20.7 µM); inhibition zone (IZ) [26]: 14 mm; inhibition zone (IZ) [27]: 18 mm; inhibition zone (IZ) [28]: 10 mm; inhibition zone (IZ) [29]: 13 mm; Activity [30]: inactive; inhibition zone (IZ) [31]: 15 mm; Activity [32]: inactive; viability at 0.1 µM [33]: > 86%
25 µg/mL (≈ 34.6 µM)	6.25 µg/mL (≈ 8.65 µM)	3.12 µg/mL (≈ 4.32 µM)	25 µg/mL (≈ 34.6 µM)	6.25 µg/mL (≈ 8.65 µM)	3.12 µg/mL (≈ 4.32 µM)	1.56 µg/mL (≈ 2.16 µM)	25 µg/mL (≈ 34.6 µM)	O=C1CCSSCCC(=O)Nc2nc(nc(-c3ccccc3)n2)NC(=O)CCSSCCC(=O)Nc2nc(nc(-c3ccccc3)n2)N1	> 86%	> 86%	> 86%	> 86%	> 86%	10 mm	12 mm	inactive	> 86%	inactive	15 mm	22 mm	inhibition zone (IZ) [21]: 21 mm; MIC [22]: 1.56 µg/mL (≈ 2.16 µM); Activity [23]: inactive; MIC [24]: 6.25 µg/mL (≈ 8.65 µM); MIC [25]: 12.5 µg/mL (≈ 17.3 µM); inhibition zone (IZ) [26]: 17 mm; inhibition zone (IZ) [27]: 22 mm; inhibition zone (IZ) [28]: 10 mm; inhibition zone (IZ) [29]: 16 mm; Activity [30]: inactive; inhibition zone (IZ) [31]: 21 mm; Activity [32]: inactive; viability at 0.1 µM [33]: > 86%
25 µg/mL (≈ 37.9 µM)	12.5 µg/mL (≈ 19 µM)	3.12 µg/mL (≈ 4.74 µM)	25 µg/mL (≈ 37.9 µM)	12.5 µg/mL (≈ 19 µM)	6.25 µg/mL (≈ 9.49 µM)	1.56 µg/mL (≈ 2.37 µM)	50 µg/mL (≈ 75.9 µM)	O=C1CCSCCC(=O)Nc2nc(nc(-c3ccccc3)n2)NC(=O)CCSCCC(=O)Nc2nc(nc(-c3ccccc3)n2)N1	> 86%	> 86%	> 86%	> 86%	> 86%	10 mm	10 mm	inactive	> 86%	inactive	13 mm	19 mm	inhibition zone (IZ) [21]: 16 mm; MIC [22]: 3.12 µg/mL (≈ 4.74 µM); Activity [23]: inactive; MIC [24]: 12.5 µg/mL (≈ 19 µM); MIC [25]: 25 µg/mL (≈ 37.9 µM); inhibition zone (IZ) [26]: 12 mm; inhibition zone (IZ) [27]: 18 mm; inhibition zone (IZ) [28]: 10 mm; inhibition zone (IZ) [29]: 13 mm; Activity [30]: inactive; inhibition zone (IZ) [31]: 16 mm; Activity [32]: inactive; viability at 0.1 µM [33]: > 86%
25 µg/mL (≈ 37.5 µM)	3.12 µg/mL (≈ 4.69 µM)	3.12 µg/mL (≈ 4.69 µM)	25 µg/mL (≈ 37.5 µM)	3.12 µg/mL (≈ 4.69 µM)	3.12 µg/mL (≈ 4.69 µM)	1.56 µg/mL (≈ 2.34 µM)	25 µg/mL (≈ 37.5 µM)	O=C1CSSCC(=O)Nc2nc(nc(-c3ccccc3)n2)NC(=O)CSSCC(=O)Nc2nc(nc(-c3ccccc3)n2)N1	> 86%	> 86%	> 86%	> 86%	> 86%	10 mm	14 mm	inactive	> 86%	inactive	17 mm	20 mm	inhibition zone (IZ) [21]: 18 mm; MIC [22]: 1.56 µg/mL (≈ 2.34 µM); Activity [23]: inactive; MIC [24]: 6.25 µg/mL (≈ 9.37 µM); MIC [25]: 12.5 µg/mL (≈ 18.7 µM); inhibition zone (IZ) [26]: 18 mm; inhibition zone (IZ) [27]: 21 mm; inhibition zone (IZ) [28]: 10 mm; inhibition zone (IZ) [29]: 15 mm; Activity [30]: inactive; inhibition zone (IZ) [31]: 19 mm; Activity [32]: inactive; viability at 0.1 µM [33]: > 86%
